Source: ChEMBL document CHEMBL4390684, “The synthesis of 4,6-diaryl-2-pyridones and their bioactivation in CYP1 expressing breast cancer cells” (Bioorg Med Chem Lett, 2019)

Tested on: MCF7
Assay: Activation factor, ratio of antiproliferative IC50 of ER positive human MCF7 cells expressing low level of CYP to antiproliferative IC50 of […]-induced ER positive human MCF7 cells expressing CYP1A1
Format: functional
Conditions: not given

Structure (SMILES) | Ratio IC50
COc1ccc(-c2cc(-c3ccc(O)c(O)c3)cc(=O)[nH]2)c(OC)c1 | 2.1
COc1ccc(-c2cc(-c3ccc(OC)c(OC)c3)cc(=O)[nH]2)c(OC)c1 | 2.5
COc1ccc(-c2cc(-c3ccc(OC)cc3OC)[nH]c(=O)c2)cc1 | 2.5
O=c1cc(-c2ccc3c(c2)OCO3)cc(-c2ccccc2)[nH]1 | 2
COc1ccc(-c2cc(-c3ccc(OC)cc3OC)[nH]c(=O)c2)c(OC)c1 | 2
COc1cc(OC)cc(-c2cc(-c3ccc4c(c3)OCO4)cc(=O)[nH]2)c1 | 2
COc1ccc(-c2cc(-c3ccc4c(c3)OCO4)cc(=O)[nH]2)c(OC)c1OC | 1.2
O=c1cc(-c2ccc3c(c2)OCO3)cc(-c2ccc(Cl)cc2Cl)[nH]1 | 1.2

Tested on: not listed separately
Assay: Selectivity index, ratio of IC50 for human MCF10A cells to IC50 for human MDA-MB-468 cells expressing CYP1A1 and CYP1B1
Format: toxicity
Conditions: read-out: Ratio IC50

Structure (SMILES) | selectivity ratio
COc1ccc(-c2cc(-c3ccc4c(c3)OCO4)cc(=O)[nH]2)cc1 | > 100
COc1ccc(-c2cc(-c3ccc4c(c3)OCO4)cc(=O)[nH]2)cc1OC | > 244
COc1ccc(-c2cc(-c3ccc(O)c(O)c3)cc(=O)[nH]2)c(OC)c1 | 3
COc1ccc(-c2cc(-c3ccc(OC)c(OC)c3)cc(=O)[nH]2)c(OC)c1 | 100
COc1ccc(-c2cc(-c3ccc(OC)cc3OC)[nH]c(=O)c2)cc1 | 20
O=c1cc(-c2ccc3c(c2)OCO3)cc(-c2ccccc2)[nH]1 | 3.1
COc1ccc(-c2cc(-c3ccc(OC)cc3OC)[nH]c(=O)c2)c(OC)c1 | 1
COc1cc(OC)cc(-c2cc(-c3ccc4c(c3)OCO4)cc(=O)[nH]2)c1 | 2
COc1ccc(-c2cc(-c3ccc4c(c3)OCO4)cc(=O)[nH]2)c(OC)c1OC | > 12.5
O=c1cc(-c2ccc3c(c2)OCO3)cc(-c2ccc(Cl)cc2Cl)[nH]1 | > 1.7

Tested on: MCF7
Assay: Antiproliferative activity against ER positive human MCF7 cells expressing low level of CYP assessed as reduction in cell viability measured after 96 hrs by MTT assay
Format: functional, cell-based
Conditions: MCF7, 96 h
Summary of the method: (§1)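 Antiproliferative IC50 values were determined in MCF-7, MDA-MB-468, TCDD-treated MCF-7 (high CYP1A1 expression) and non-tumour MCF-10A breast cells. Each value is the mean of two independent experiments run in quadruplicate.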

Structure (SMILES) | IC50
COc1ccc(-c2cc(-c3ccc4c(c3)OCO4)cc(=O)[nH]2)cc1 | > 100 µM
COc1ccc(-c2cc(-c3ccc4c(c3)OCO4)cc(=O)[nH]2)cc1OC | > 100 µM
O=c1cc(-c2ccc3c(c2)OCO3)cc(-c2ccccc2)[nH]1 | 1.6 µM
COc1cc(OC)cc(-c2cc(-c3ccc4c(c3)OCO4)cc(=O)[nH]2)c1 | 0.4 µM
COc1ccc(-c2cc(-c3ccc4c(c3)OCO4)cc(=O)[nH]2)c(OC)c1OC | 12 µM
O=c1cc(-c2ccc3c(c2)OCO3)cc(-c2ccc(Cl)cc2Cl)[nH]1 | 85 µM

Other lines, results leading:

IC50 | Structure (SMILES)
1.5 µM | COc1ccc(-c2cc(-c3ccc(O)c(O)c3)cc(=O)[nH]2)c(OC)c1
1 µM | COc1ccc(-c2cc(-c3ccc(OC)c(OC)c3)cc(=O)[nH]2)c(OC)c1
0.5 µM | COc1ccc(-c2cc(-c3ccc(OC)cc3OC)[nH]c(=O)c2)cc1
9 µM | COc1ccc(-c2cc(-c3ccc(OC)cc3OC)[nH]c(=O)c2)c(OC)c1

Tested on: MCF-10A
Assay: Cytotoxicity against human MCF10A cells assessed as reduction in cell viability after 96 hrs by MTT assay
Format: cell-based
Conditions: not given
Summary of the method: as §1

Structure (SMILES) | IC50
COc1ccc(-c2cc(-c3ccc4c(c3)OCO4)cc(=O)[nH]2)cc1 | > 100 µM
COc1ccc(-c2cc(-c3ccc4c(c3)OCO4)cc(=O)[nH]2)cc1OC | > 100 µM
COc1ccc(-c2cc(-c3ccc(O)c(O)c3)cc(=O)[nH]2)c(OC)c1 | 1.5 µM
COc1ccc(-c2cc(-c3ccc(OC)c(OC)c3)cc(=O)[nH]2)c(OC)c1 | 50 µM
COc1ccc(-c2cc(-c3ccc(OC)cc3OC)[nH]c(=O)c2)cc1 | 1.6 µM
O=c1cc(-c2ccc3c(c2)OCO3)cc(-c2ccccc2)[nH]1 | 2.5 µM
COc1ccc(-c2cc(-c3ccc(OC)cc3OC)[nH]c(=O)c2)c(OC)c1 | 5 µM
COc1cc(OC)cc(-c2cc(-c3ccc4c(c3)OCO4)cc(=O)[nH]2)c1 | 0.7 µM
COc1ccc(-c2cc(-c3ccc4c(c3)OCO4)cc(=O)[nH]2)c(OC)c1OC | > 100 µM
O=c1cc(-c2ccc3c(c2)OCO3)cc(-c2ccc(Cl)cc2Cl)[nH]1 | > 100 µM

Tested on: MDA-MB-468
Assay: Antiproliferative activity against ER negative human MDA-MB-468 cells expressing CYP1A1 and CYP1B1 assessed as reduction in cell viability measured after 96 hrs by MTT assay
Format: functional, cell-based
Conditions: MDA-MB-468, 96 h
Summary of the method: as §1

Structure (SMILES) | IC50
COc1ccc(-c2cc(-c3ccc4c(c3)OCO4)cc(=O)[nH]2)cc1 | 1 µM
COc1ccc(-c2cc(-c3ccc4c(c3)OCO4)cc(=O)[nH]2)cc1OC | 0.41 µM
O=c1cc(-c2ccc3c(c2)OCO3)cc(-c2ccccc2)[nH]1 | 0.8 µM
COc1cc(OC)cc(-c2cc(-c3ccc4c(c3)OCO4)cc(=O)[nH]2)c1 | 0.35 µM
COc1ccc(-c2cc(-c3ccc4c(c3)OCO4)cc(=O)[nH]2)c(OC)c1OC | 8 µM
O=c1cc(-c2ccc3c(c2)OCO3)cc(-c2ccc(Cl)cc2Cl)[nH]1 | 60 µM

Now from value to compound:

IC50 | Structure (SMILES)
0.5 µM | COc1ccc(-c2cc(-c3ccc(O)c(O)c3)cc(=O)[nH]2)c(OC)c1
0.5 µM | COc1ccc(-c2cc(-c3ccc(OC)c(OC)c3)cc(=O)[nH]2)c(OC)c1
0.08 µM | COc1ccc(-c2cc(-c3ccc(OC)cc3OC)[nH]c(=O)c2)cc1
5 µM | COc1ccc(-c2cc(-c3ccc(OC)cc3OC)[nH]c(=O)c2)c(OC)c1

Molecular target: T1, Cytochrome P450 1B1 (Homo sapiens, UniProt Q16678)
T1 sequence (Q16678 whole entry): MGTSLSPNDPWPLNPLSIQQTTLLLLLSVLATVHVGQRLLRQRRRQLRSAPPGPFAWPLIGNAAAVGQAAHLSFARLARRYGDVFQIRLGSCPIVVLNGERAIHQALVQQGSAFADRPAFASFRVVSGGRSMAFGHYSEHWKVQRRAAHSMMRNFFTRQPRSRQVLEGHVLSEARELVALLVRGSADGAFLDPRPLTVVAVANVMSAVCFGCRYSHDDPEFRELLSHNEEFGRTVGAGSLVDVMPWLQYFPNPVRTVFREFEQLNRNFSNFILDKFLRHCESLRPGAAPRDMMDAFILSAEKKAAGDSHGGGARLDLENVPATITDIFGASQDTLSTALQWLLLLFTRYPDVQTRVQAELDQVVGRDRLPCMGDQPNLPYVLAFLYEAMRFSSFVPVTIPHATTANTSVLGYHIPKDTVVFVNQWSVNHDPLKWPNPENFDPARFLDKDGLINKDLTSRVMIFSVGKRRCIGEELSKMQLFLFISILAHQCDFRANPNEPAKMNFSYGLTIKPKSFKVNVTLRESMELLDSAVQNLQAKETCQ
Assay: Drug metabolism in supersomes expressing human CYP1B1 and coexpressing NADPH reductase assessed as CYP1B1-mediated drug metabolism by measuring retention time at 10 uM in the presence of NADPH measured at 5 mins interval for 25 mins by reverse phase HPLC method
Format: ADME
Conditions: recombinant enzyme
Summary of the method: (§2)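 Substrate was incubated with insect-cell Supersomes expressing human CYP1A1 or CYP1B1 plus NADPH reductase, at 20 pmol/mL CYP. Controls used non-CYP Supersomes, or omitted the compound, NADPH or active enzyme. Duplicate samples were taken every 5 min and quenched with ice-cold acetonitrile. After centrifugation, the supernatant was analysed by reverse-phase HPLC for parent depletion (half-life) and metabolite peaks.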

Retention_time | Structure (SMILES)
10.48 min | COc1ccc(-c2cc(-c3ccc(O)c(O)c3)cc(=O)[nH]2)c(OC)c1

Tested on: MCF7
Assay: Antiproliferative activity against […]-induced ER positive human MCF7 cells expressing CYP1A1 assessed as reduction in cell viability after 96 hrs by MTT assay
Format: functional, cell-based
Conditions: MCF7, 96 h
Summary of the method: as §1

Structure (SMILES) | IC50
COc1ccc(-c2cc(-c3ccc4c(c3)OCO4)cc(=O)[nH]2)cc1 | > 100 µM
COc1ccc(-c2cc(-c3ccc4c(c3)OCO4)cc(=O)[nH]2)cc1OC | > 100 µM
O=c1cc(-c2ccc3c(c2)OCO3)cc(-c2ccccc2)[nH]1 | 0.8 µM
COc1cc(OC)cc(-c2cc(-c3ccc4c(c3)OCO4)cc(=O)[nH]2)c1 | 0.2 µM
COc1ccc(-c2cc(-c3ccc4c(c3)OCO4)cc(=O)[nH]2)c(OC)c1OC | 10 µM
O=c1cc(-c2ccc3c(c2)OCO3)cc(-c2ccc(Cl)cc2Cl)[nH]1 | 70 µM

Other lines, results leading:

IC50 | Structure (SMILES)
0.7 µM | COc1ccc(-c2cc(-c3ccc(O)c(O)c3)cc(=O)[nH]2)c(OC)c1
0.4 µM | COc1ccc(-c2cc(-c3ccc(OC)c(OC)c3)cc(=O)[nH]2)c(OC)c1
0.2 µM | COc1ccc(-c2cc(-c3ccc(OC)cc3OC)[nH]c(=O)c2)cc1
4.5 µM | COc1ccc(-c2cc(-c3ccc(OC)cc3OC)[nH]c(=O)c2)c(OC)c1

Molecular target: T2, Cytochrome P450 1A1 (Homo sapiens, UniProt P04798)
T2 sequence (P04798 whole entry): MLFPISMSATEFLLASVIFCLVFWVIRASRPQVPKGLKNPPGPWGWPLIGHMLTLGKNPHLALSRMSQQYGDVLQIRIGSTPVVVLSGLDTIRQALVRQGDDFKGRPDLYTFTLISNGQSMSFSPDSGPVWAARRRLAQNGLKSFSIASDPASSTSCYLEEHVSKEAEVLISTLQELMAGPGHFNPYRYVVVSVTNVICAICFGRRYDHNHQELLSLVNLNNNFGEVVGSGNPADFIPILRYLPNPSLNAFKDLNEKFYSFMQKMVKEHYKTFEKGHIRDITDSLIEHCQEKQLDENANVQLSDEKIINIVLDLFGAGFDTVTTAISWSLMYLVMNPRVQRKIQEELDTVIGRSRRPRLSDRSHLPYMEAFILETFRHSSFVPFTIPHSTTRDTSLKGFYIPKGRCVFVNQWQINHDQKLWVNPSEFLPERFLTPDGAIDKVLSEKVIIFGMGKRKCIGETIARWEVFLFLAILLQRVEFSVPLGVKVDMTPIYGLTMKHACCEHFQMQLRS
Assay: Drug metabolism in supersomes expressing human CYP1A1 and coexpressing NADPH reductase assessed as CYP1A1-mediated drug metabolism by measuring retention time at 10 uM in the presence of NADPH measured at 5 mins interval for 25 mins by reverse phase HPLC method
Format: ADME
Conditions: recombinant enzyme
Summary of the method: as §2

Retention_time | Structure (SMILES)
10.48 min | COc1ccc(-c2cc(-c3ccc(O)c(O)c3)cc(=O)[nH]2)c(OC)c1
